NR2E3 ag-1 – human photoreceptor-specific nuclear receptor agonism; AID 602229; actives 0.35% (n = 360,000); inhibition of corepressor binding, % at 3.98 µM; CHO-S Gal4-NCOR/VP16-NR2E3 two-hybrid, luciferase; Q9Y5X4;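 active means inhibition above the mean of all tested compounds plus 3 SD, cut at about 70% in these data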;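 further: higher means lower luciferase signal from less NR2E3 corepressor binding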
Target sequence (Q9Y5X4 whole entry, looked up, the tested form may be a part): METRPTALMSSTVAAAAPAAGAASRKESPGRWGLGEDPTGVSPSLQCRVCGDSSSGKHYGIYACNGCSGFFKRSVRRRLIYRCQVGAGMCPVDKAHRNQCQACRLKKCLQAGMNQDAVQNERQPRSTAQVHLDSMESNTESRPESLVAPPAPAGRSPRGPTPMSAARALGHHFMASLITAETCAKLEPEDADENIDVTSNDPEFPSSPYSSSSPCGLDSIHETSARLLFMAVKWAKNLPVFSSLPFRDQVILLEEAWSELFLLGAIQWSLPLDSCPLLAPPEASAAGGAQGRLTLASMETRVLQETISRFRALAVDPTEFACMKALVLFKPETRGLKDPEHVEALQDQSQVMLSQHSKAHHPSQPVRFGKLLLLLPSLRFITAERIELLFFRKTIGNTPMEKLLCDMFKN
PG9 binder – binds the HIV-1 gp120 antibody PG9; actives 0.43% (n = 360,000); AID 624416; inhibition, % at 6.7 µM; TR-FRET gp120-PG9 antibody binding; in the data active means inhibition above about 8.5%
NR1D1 modulator – Rev-erb alpha (human) modulation. P20393. Rev-erbα–FITC-DNA binding, fluorescence polarization, 90 min. activity, % at 10 µM. actives 0.79% (n = 370,000). AID 1259318;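 active means activity above about 14%, limit read from the data; passing the limit was not always enough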
NR2E3 ag-2 – activates human photoreceptor nuclear receptor NR2E3. actives 0.12% (n = 320,000). inhibition of corepressor binding, % at 4.78 µM. GST-NR2E3/biotin-RetCOR TR-FRET, 1536-well;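 active means percent inhibition above the cutoff of mean plus 3 SD of all tested compounds, set per screening campaign, cut at about 20% in these data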
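Test system – NR2E3–RetCOR corepressor complex · Quantity – NR2E3 fusion 1.35 nM · Buffer or medium – Tris pH 7.5 · Incubation – Compound–protein incubation for 5 h at 4 °C · Technique – TR-FRET, Eu(K)-anti-GST donor, streptavidin-D2 acceptor, ex 340, em 617/671 nm · Evaluation – percent inhibition of 671/617 nm emission ratio versus biotin and DMSO controls · Plate – 1536-well format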
NR2E3 ag confirm – NR2E3 agonism confirmed in two-hybrid assay; shares compounds with NR2E3 ag-1; CHO-S mammalian two-hybrid NR2E3-NCOR, luciferase luminescence; inhibition, % at 3.98 µM; actives 51% (n = 2,300); AID 624378;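 active means average inhibition above a cutoff equal to the mean inhibition of all tested compounds plus one SD, cut at about 70% in these data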
GAL4-VP16 luc – GAL4-VP16 reporter inhibition in NR2E3 agonist counterscreen; shares compounds with NR2E3 ag-1; CHO-S GAL4-VP16 luciferase reporter, luminescence; inhibition, % at 3.98 µM; actives 29% (n = 2,300); AID 624379;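 active means mean inhibition above a cutoff equal to the average over all tested compounds plus one standard deviation, cut at about 70% in these data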;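 further: luciferase from a UAS reporter driven by GAL4-VP16 transactivation; higher means less reporter light so more repression of VP16 activity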
Each line names hits and unclear results; the compound was inactive in the other large screens (follow-up assays come after a bar, where shown). In the library only some 1.4% were active in any assay of this set; here they are far more common.

CC(C)C1Nc2c(O)cc(Cl)c([N+](=O)[O-])c2C2C=CCC21 (centres undefined)	NR2E3 ag-1 99 (no result: NR2E3 ag-2) | NR2E3 ag confirm 100 | GAL4-VP16 luc 91
CC12CCC(C(=O)N(CSC(=S)N/N=C\c3ccccc3O)C1=O)C2(C)C (centres undefined)	NR2E3 ag-1 91 | NR2E3 ag confirm inactive | GAL4-VP16 luc inactive
Nc1cc(S(=O)(=O)c2ccc(N3CCCCC3)c(N)c2)ccc1N1CCCCC1	NR2E3 ag-1 94.1 (no result: NR2E3 ag-2) | NR2E3 ag confirm 95.2 | GAL4-VP16 luc 83.8
COc1ccc(CNc2ncnc3cc(Cl)ccc23)cc1	none
Cc1ccc(C)c(S(=O)(=O)Nc2ccccc2C(=O)Nc2cc(C)on2)c1	none | NR2E3 ag confirm inactive | GAL4-VP16 luc inactive
Cc1c(N/N=C(\C#N)C(=O)c2ccc(Cl)cc2)c(=O)n(-c2ccccc2)n1C	none
CN(C(=O)COc1ccccc1C(=O)NCCOc1ccccc1)c1ccccc1	NR2E3 ag-1 77 | NR2E3 ag confirm 80 | GAL4-VP16 luc inactive
CCCCCCCCN1C(=O)[C@@H](CC(=O)NCC23CC4CC(CC(C4)C2)C3)C[C@@]2(C(=O)OC)C1=C[C@H](COCc1ccccc1)O[C@@H]2C	none (no result: NR2E3 ag-1, PG9 binder, NR2E3 ag-2)
CCOC(=O)C(=O)NNc1ccc(C)cc1	none | NR2E3 ag confirm inactive | GAL4-VP16 luc inactive
COc1ccc(NC(=O)CSc2nc(N)c3cc4c(nc3n2)CCCC4)cc1	none
O=C1c2ccccc2C(=O)c2[nH]c(=O)[nH]c21	none | NR2E3 ag confirm 75 | GAL4-VP16 luc inactive
CCN(CC)C(=O)C1CCN(S(=O)(=O)c2ccc3c(c2)CCCN3C(=O)C2CCC2)CC1	none
Cc1ccc(NS(=O)(=O)c2ccc(-n3cccn3)cc2)cc1F	none | NR2E3 ag confirm inactive | GAL4-VP16 luc inactive
Nc1nc(Cl)cc(NCCc2ccc(O)cc2)n1	none
N#C/C(=C\c1ccccc1C(F)(F)F)C(=O)Nc1ccccc1	none
COc1cc(OC)nc(-n2ncc(Br)c(Br)c2=O)n1	NR2E3 ag-1 74 | NR2E3 ag confirm 97 | GAL4-VP16 luc inactive
Cc1ccccc1S(=O)(=O)N1[C@@H](c2ccc(Br)cc2)C(C(=O)O)=CC[C@H]1c1ccc(Cl)cc1	NR2E3 ag-1 78.8 (no result: NR2E3 ag-2) | NR2E3 ag confirm inactive | GAL4-VP16 luc inactive
CCOC(=O)c1c(-c2ccccc2)csc1NC(=O)c1ccc(S(=O)(=O)N2CC(C)OC(C)C2)cc1 (centres undefined)	none
Cc1ccc(C)c(NC(=O)c2ccccc2NS(=O)(=O)c2cc([N+](=O)[O-])ccc2C)c1	NR2E3 ag-1 85 | NR2E3 ag confirm 99 | GAL4-VP16 luc 89
COc1cc(N)c(Cl)cc1C(=O)OCC(=O)NC1CCCC1	none
C/C(=N\NC(=S)NC1CCCCC1)c1ccccc1	none | NR2E3 ag confirm inactive | GAL4-VP16 luc inactive
CCCNC(=O)CN(Cc1ccco1)S(=O)(=O)c1ccc(OCC)cc1	none
O=C(CSc1ccsc1[N+](=O)[O-])Nc1cccc(F)c1	none (no result: NR2E3 ag-2)
CCN1/C(=C/c2ccc3ccccc3[n+]2CC)C=Cc2ccccc21	NR2E3 ag-1 88 | NR2E3 ag confirm 98 | GAL4-VP16 luc 88
O=C(Nc1ccc(F)c(Cl)c1)c1cc(C2CCCN(S(=O)(=O)c3cccs3)C2)on1 (centres undefined)	none (no result: NR2E3 ag-2)
O=C1NC(=S)SC1=Cc1ccccc1Cl	none (no result: NR2E3 ag-2) | NR2E3 ag confirm 79.0 | GAL4-VP16 luc 73.0
C/C(=N\NC(=S)NCc1ccccc1)c1ccc2ccccc2c1	none | NR2E3 ag confirm inactive | GAL4-VP16 luc inactive
Cc1cc(Nc2nc3ccccc3[nH]c2=O)n(-c2ccccc2)n1	none | NR2E3 ag confirm inactive | GAL4-VP16 luc inactive
O=[N+]([O-])c1ccc(N2CCN(Cc3ccccc3)CC2)s1	none
NNC(=S)NCCc1ccccc1	none | NR2E3 ag confirm inactive | GAL4-VP16 luc inactive
O=C(NCCOc1ccccc1)c1ccccc1Cl	none
COC(=O)[C@]12C[C@H](CC(=O)N3CCOCC3)C(=O)N(Cc3ccccc3)C1=C[C@H](COCc1ccccc1)O[C@@H]2C	none (no result: NR2E3 ag-1, PG9 binder, NR2E3 ag-2)
Nc1ccn(C2CCCO2)c(=O)n1 (centres undefined)	none (no result: NR2E3 ag-2)
COc1ccc(Nc2cc(C)nc(NCc3ccccc3)n2)cc1	none | NR2E3 ag confirm 85.7 | GAL4-VP16 luc inactive
O=C(Nc1ccc(OCC(F)(F)C(F)F)c(C(F)(F)F)c1)c1ccc(Cl)cc1	NR2E3 ag-1 90 | NR2E3 ag confirm inactive | GAL4-VP16 luc inactive
CCC(C)[C@H](NC(=O)NCCCc1ccccc1)C(=O)OC (some centres undefined)	none
